# Reference: article PMC2141641 (The Journal of Cell Biology, 1997)
# Experiments:
# [1] = tested on: CD36 null animals; conditions: ref Febbraio, M., O.V. Volpert, N.P. Bouck, and R.L. Silverstein, unpublished data; cited from earlier work
# [2] = tested on: neovascularization in vivo; conditions: ref O'Reilly et al., 1994; cited from earlier work
# [3] = tested on: endothelial cells; conditions: cited from earlier work
# [4] = tested on: Human dermal microvascular endothelial cells (HMVECs); assay: Endothelial cell migration assay, HMVECs; assay type: cell-based; conditions: for inhibition of bFGF-induced HMVEC migration by other CD36 ligands / effect on migration when tested alone: 2 μg/ml
# How it was run: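 Human dermal microvascular cells (passages 6–9) were serum-starved and then migrated in a Boyden chamber 4 h at 37°C toward bFGF. Collagen I, LDL and copper-oxidized LDL were tested at 2 μg/ml, with or without 10 μg/ml anti-CD36 IgG added to both wells. Quadruplicate wells, two experiments. Counts were normalized to bFGF minus control-medium background. Two-tailed t test was run on raw data.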
# [5] = tested on: Bovine adrenal capillary endothelial cells (BCECs); assay: Endothelial cell migration assay, BCECs; assay type: cell-based
# How it was run: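 Bovine adrenal capillary cells (DME, 10% donor calf serum, 1% endothelial mitogen; passage 15) were starved overnight in DME/0.1% BSA. 3 × 10^4 cells/well were attached 2 h at 37°C to a gelatinized membrane in an inverted Boyden chamber, then reinverted. GST–CD36 fusion proteins were preincubated with 2 nM TSP-1, warmed to room temperature, and added to the top wells. Migration to bFGF ran 4 h at 37°C. Migrated cells/10 high-power fields counted; normalized to bFGF minus background.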
# [6] = tested on: endothelial cells; conditions: in vitro; ref Iruela-Arispe et al., 1991; DiPietro et al., 1994; Canfield and Schor, 1995; cited from earlier work
# [7] = tested on: neovascularization, rodent cornea; conditions: rodent cornea assay; ref Good et al., 1990; Tolsma et al., 1993; cited from earlier work
# [8] = tested on: neovascularization, polyvinyl sponge; conditions: polyvinyl sponge assay; ref Good et al., 1990; Tolsma et al., 1993; cited from earlier work
# [9] = tested on: endothelial cells; conditions: in vitro; ref Tolsma et al., 1997; cited from earlier work
# [10] = tested on: CD36; conditions: cited from earlier work
# [11] = tested on: Melanoma cells not transfected with CD36; conditions: ref Silverstein et al., 1992; cited from earlier work
# [12] = tested on: CD36-transfected HUVECs; assay: Migration assay of CD36-transfected HUVEC clones; assay type: cell-based, human; conditions: TSP-1 2 nM, bFGF
# How it was run: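 HUVECs at passage 2 were lipofected with a CD36 plasmid (30 μg DNA, 5 h, 37°C) and selected in 100 μg/ml G418. Cloned lines were checked for CD36 by flow cytometry. Clones migrated toward bFGF in a Boyden chamber (4 h, 37°C) with 2 nM TSP-1, with or without 10 μg/ml anti-CD36 antibody OKM-5. Four experiments; normalized to bFGF minus background.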
# [13] = tested on: CD36-transfected HUVECs; assay: Tube formation assay in Matrigel, CD36-transfected HUVECs; assay type: cell-based, human; conditions: 24 h at 37°C, endogenous TSP-1 expression by clones
substance,measurement,setting,value
Angiostatin,inhibition of corneal neovascularization in CD36 null animals,[1],not by angiostatin is defective in CD36 null animals
same,inhibition of angiogenesis in vivo by angiostatin,[2],of angiogenesis in vivo
same,inhibition of endothelial cell migration in vitro by angiostatin,"[3]; ref Gately et al., 1996",well-established inhibitor of endothelial cell migration in vitro
same,inhibition of HMVEC migration by angiostatin,"[4]; angiostatin 2 μg/ml, bFGF, control inhibitor",inhibition of endothelial cell migration by angiostatin
"FP93-120: GST–CD36 fusion protein containing the TSP-1 binding region, amino acids 93–120 (YRVRFLAKENVTQDAEDNTVSFLQPNGA; left off: GST, end not stated, kept) [reference compound]",block of inhibition of migration by Col overlap peptide,"[5]; Col overlap 30 μM, bFGF, fusion protein preincubated 2 h at 4°C",blocked the inhibitory effects of Col overlap
Thrombospondin-1 [TSP-1],concentration inhibiting tube formation,[6],below 20 nM
same,"inhibition of bFGF-induced migration by TSP-1, BCEC",[5]; TSP-1 2 nM,TSP-1 inhibition of bFGF-induced migration
same,inhibition of corneal neovascularization in CD36 null animals,[1],defective in CD36 null animals
same,concentrations effective in vitro (inhibition of angiogenesis),"[3]; ref Good et al., 1990, Tolsma et al., 1993",subnanomolar
same,concentration inhibiting endothelial cell migration (biphasic dose response),"[3]; ref Taraboletti et al., 1990, Tolsma et al., 1993, Gao et al., 1996",less than 20 nM
same,inhibition of bFGF-induced HMVEC migration by TSP-1,[4]; TSP-1 2 nM,inhibition of bFGF-induced migration of HMVECs by TSP-1
same,"prevention of neovascularization in vivo, rodent cornea",[7],able to prevent neovascularization in vivo
same,"prevention of neovascularization in vivo, polyvinyl sponge",[8],able to prevent neovascularization in vivo
same,concentration inhibiting lumen formation,[9],below 20 nM
same,interaction of TSP-1 with CD36 amino acids 93–120,"[10]; minimal region of CD36, ref Pearce et al., 1995","specific, saturable, and reversible manner"
same,TSP-1 binding to melanoma cells not transfected with CD36,[11],do not bind TSP-1
same,TSP-1 inhibition of migration of CD36-transfected clone 35,[12]; clone 35 (very low CD36),refractory to TSP-1 inhibition
same,TSP-1 inhibition of migration of CD36-transfected clones 31 and 36,[12]; clones 31 and 36 (higher CD36),sensitive to TSP-1 inhibition
same,TSP-1 inhibition of tube formation after CD36 transfection,[13],became sensitive to TSP-1 inhibition of both migration and tube formation
"glutathione-S-transferase [GST, reference compound]",block of TSP-1 inhibition of bFGF-induced migration,"[5]; TSP-1 2 nM, fusion protein preincubated 2 h at 4°C, migration 4 h at 37°C",ineffective
human type I collagen [human collagen I],inhibition of bFGF-induced HMVEC migration by other CD36 ligands,[4],inhibited bFGF-induced HMVEC migration
same,effect on migration when tested alone,[4],no significant effect on migration
low-density lipoprotein [LDL],inhibition of bFGF-induced HMVEC migration by other CD36 ligands,[4],failed to influence HMVEC migration
same,effect on migration when tested alone,[4],no significant effect on migration
same,binding of unoxidized LDL to CD36,"[10]; ref Endemann et al., 1993",unable to bind CD36
oxidized low-density lipoprotein [OxLDL],inhibition of bFGF-induced HMVEC migration by other CD36 ligands,[4],inhibited bFGF-induced HMVEC migration
same,effect on migration when tested alone,[4],no significant effect on migration
same,concentration below which ineffective at inhibiting migration,"[4]; bFGF-induced HMVEC migration, data not shown",below 0.1 nM
